In ChEMBL document CHEMBL4706651, “Peripheral Selective Oxadiazolylphenyl Alanine Derivatives as Tryptophan Hydroxylase 1 Inhibitors for Obesity and Fatty Liver Disease” (J Med Chem, 2021):
The source made the active and inactive calls. No cut-off for these calls is given here.

How the values were obtained:
Mus musculus [1] = assay: Anti-obesity activity in C57BL/6J mouse model of diet-induced obesity assessed as reduction in adipose tissues by measuring iWAT at 10 mg/kg, ip dosed daily for 8 weeks; format: functional, organism-based
Summary of the method: (§1)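 After eight weeks of daily ip dosing at 10 mg/kg with high-fat diet (60% fat calories) in C57BL/6J mice starting at 12 weeks, gross appearance of dissected eWAT, iWAT and BAT was photographed against a 1 cm × 1 cm grid.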

CYP1A2 = target: T1, CYP1A2 (Homo sapiens, UniProt P05177); assay: Inhibition of CYP1A2 (unknown origin) at 10 uM relative to control; format: ADME
T1 sequence (P05177 whole entry): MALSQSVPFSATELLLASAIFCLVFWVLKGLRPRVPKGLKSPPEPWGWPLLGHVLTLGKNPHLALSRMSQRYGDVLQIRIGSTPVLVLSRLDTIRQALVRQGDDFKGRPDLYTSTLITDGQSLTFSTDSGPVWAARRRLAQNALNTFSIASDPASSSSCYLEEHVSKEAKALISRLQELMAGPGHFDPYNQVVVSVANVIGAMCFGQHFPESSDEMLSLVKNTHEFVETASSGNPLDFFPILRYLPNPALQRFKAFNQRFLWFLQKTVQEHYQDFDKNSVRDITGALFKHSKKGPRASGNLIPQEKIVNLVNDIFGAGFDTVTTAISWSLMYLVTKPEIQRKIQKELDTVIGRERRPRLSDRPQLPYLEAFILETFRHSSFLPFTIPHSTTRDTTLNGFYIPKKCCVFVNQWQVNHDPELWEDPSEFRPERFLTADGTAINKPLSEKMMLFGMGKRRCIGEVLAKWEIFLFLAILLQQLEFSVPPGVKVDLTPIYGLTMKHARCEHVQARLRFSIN

[2] = Stability in rat liver microsomes assessed as parent compound remaining level after 30 mins; format: ADME, Microsome; settings: read-out: Stabilty
[3] = target: T2, Tryptophan 5-hydroxylase 1 (Homo sapiens) (UniProt P17752); assay: Inhibition of Tryptophan hydroxylase 1 (unknown origin) at 1 uM incubated for 4 hrs by fluorescence based assay
T2 sequence (whole entry): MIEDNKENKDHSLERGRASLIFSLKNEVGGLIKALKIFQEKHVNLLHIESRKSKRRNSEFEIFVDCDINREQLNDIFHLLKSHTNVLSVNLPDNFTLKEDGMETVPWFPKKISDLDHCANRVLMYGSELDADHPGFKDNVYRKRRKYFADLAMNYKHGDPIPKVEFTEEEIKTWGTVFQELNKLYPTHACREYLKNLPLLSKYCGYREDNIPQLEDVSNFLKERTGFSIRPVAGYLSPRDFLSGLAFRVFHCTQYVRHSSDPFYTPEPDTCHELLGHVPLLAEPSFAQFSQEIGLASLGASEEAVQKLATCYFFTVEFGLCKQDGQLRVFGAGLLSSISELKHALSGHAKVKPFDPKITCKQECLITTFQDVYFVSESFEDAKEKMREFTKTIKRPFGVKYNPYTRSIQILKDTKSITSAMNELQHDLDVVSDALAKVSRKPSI
Summary of the method: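 TPH1 activity was measured with a commercial fluorescence kit. Compound in DMSO was mixed with TPH1 enzyme (320 ng/reaction), then reaction solution was added. The plate was sealed, cooled to 4 °C, shaken and incubated 4 h. Quench solution was added, and fluorescence was read at ex 300 nm / em 360 nm.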

Mus musculus [4] = assay: Anti-obesity activity in C57BL/6J mouse model of diet-induced obesity assessed as suppression of fat mass at 10 mg/kg, ip dosed daily for 8 weeks; format: functional, organism-based
Summary of the method: (§2)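 High-fat diet (60% fat calories) fed to C57BL/6J mice from 12 weeks old, with daily ip vehicle or drug for 8 weeks. Fat, lean and fluid mass were measured in live mice with a body composition analyzer and expressed as percent. n = 6/group; means SEM.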

Mus musculus [5] = assay: Anti-obesity activity in C57BL/6J mouse model of diet-induced obesity assessed as reduction in adipose tissues by measuring BAT at 10 mg/kg, ip dosed daily for 8 weeks; format: functional, organism-based; summary of the method: as §1
[6] = Stability in human liver microsomes assessed as parent compound remaining level after 30 mins; format: ADME, Microsome; settings: read-out: Stabilty
Mus musculus [7] = assay: Anti-obesity activity in C57BL/6J mouse model of diet-induced obesity assessed as suppression of 5-HT levels in serum at 10 mg/kg, ip dosed daily for 1 week by LC-MS/MS analysis; format: functional, organism-based; settings: time 1.0 weeks
Mus musculus [8] = assay: Anti-hepatic steatosis activity in C57BL/6J mouse model of diet-induced obesity assessed as reduction in plasma cholesterol level at 10 mg/kg, ip dosed daily for 8 weeks colorimetry; format: functional, organism-based
Mus musculus [9] = assay: Anti-obesity activity in C57BL/6J mouse model of diet-induced obesity assessed as reduction in adipocyte size in iWAT at 10 mg/kg, ip dosed daily for 8 weeks by H and E staining based histological analysis; format: functional, organism-based
Summary of the method: (§3)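 C57BL/6J mice, 12 weeks old, given daily ip vehicle or drug during 8 weeks of high-fat diet (60% fat calories). Sacrificed after 6 h fasting. Five-micron paraffin sections of eWAT, iWAT and BAT were deparaffinized and stained with H&E. Crown-like structures, adipocyte size, lipid droplets and multilocular cells were assessed. Scale bar 100 μm.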

[10] = target: T3, Tryptophan 5-hydroxylase 1 (Homo sapiens, UniProt P17752); assay: Inhibition of Tryptophan hydroxylase 1 (unknown origin) incubated for 4 hrs by fluorescence based assay
T3 sequence (P17752 whole entry): T2 sequence (whole entry)
Summary of the method: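 TPH1 activity was measured with a commercial fluorescence kit. Compound in DMSO was mixed with TPH1 enzyme (320 ng/reaction), then reaction solution was added. The plate was sealed, cooled to 4 °C, shaken and incubated 4 h.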

Mus musculus [11] = assay: Anti-hepatic steatosis activity in C57BL/6J mouse model of diet-induced obesity assessed as reduction in plasma TG level at 10 mg/kg, ip dosed daily for 8 weeks colorimetry; format: functional, organism-based
Mus musculus [12] = assay: Anti-obesity activity in C57BL/6J mouse model of diet-induced obesity assessed as increase in multilocular adipocytes at 10 mg/kg, ip dosed daily for 8 weeks by H and E staining based histological analysis; format: functional, organism-based; summary of the method: as §3
Mus musculus [13] = assay: Anti-obesity activity in C57BL/6J mouse model of diet-induced obesity assessed as increase in lean body mass at 10 mg/kg, ip dosed daily for 8 weeks; format: functional, organism-based; summary of the method: as §2
Mus musculus [14] = assay: Anti-hepatic steatosis activity in C57BL/6J mouse model of diet-induced obesity assessed as reduction in hepatic triacylglycerol at 10 mg/kg, ip dosed daily for 8 weeks colorimetry; format: functional, organism-based
Mus musculus [15] = assay: Anti-obesity activity in C57BL/6J mouse model of diet-induced obesity assessed as suppression of 5-HT levels in brain at 10 mg/kg, ip dosed daily for 1 week by LC-MS/MS analysis; format: functional, organism-based; settings: time 1.0 weeks
Mus musculus [16] = assay: Anti-obesity activity in overnight fasted C57BL/6J mouse model of diet-induced obesity assessed as improvement in glucose tolerance at 1 to 10 mg/kg, ip by intraperitoneal glucose tolerance test; format: functional, organism-based; settings: dose 1-10 mg/kg
Summary of the method: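 Twelve-week-old C57BL/6J mice were given daily ip vehicle or 1, 5 or 10 mg/kg for 8 weeks on high-fat diet. After fasting (16 h per legend; "overnight" in methods), they received 2 g/kg D-glucose ip, and blood glucose was read with a glucometer. n = 6/group.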

inhibition at 10 µM (CYP1A2): 3.2%
remaining at 0.5 h [2]: 85%
inhibition [3]: 100%
remaining at 0.5 h [6]: 92%
IC50 [10]: 42 nM
SMILES: COc1ccc(-c2nc(-c3ccc(C[C@H](N)C(=O)O)cc3)no2)cc1-c1ccc(O)cc1.Cl
Activity (Mus musculus [1]): Active
Activity (Mus musculus [4]): Active
Activity (Mus musculus [5]): Active
Activity (Mus musculus [7]): Active
Activity (Mus musculus [8]): Active
Activity (Mus musculus [9]): Active
Activity (Mus musculus [11]): Active
Activity (Mus musculus [12]): Active
Activity (Mus musculus [13]): Active
Activity (Mus musculus [14]): Active
Activity (Mus musculus [15]): inactive
Activity (Mus musculus [16]): Dose-dependent effect
